In test [1] the target is T1, B. subtilis XPRT (Bacillus subtilis, UniProt P42085). As to the kind of experiment: XPRT activity assay. In kind it is biochemical. The note with it: 1 mM PRPP, 50 μM xanthine; ± standard error. An outline of the steps:
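Xanthine started the reaction, and XMP was followed at A252 for 10 min (Δε 5350 M−1cm−1). Initial-velocity slopes were normalized to uninhibited controls and fitted to Y = 1/(1 + (X/IC50)^n), with n reported as napp.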

The target in test [2] is T1, B. subtilis XPRT. The experiment in a line: DRaCALA binding of 32P-labeled alarmones to XPRT. The note with it: for nH (Hill coefficient from binding curve): DRaCALA binding curve, ± standard error. An outline of the steps:
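Purified hexahistidine-tagged B. subtilis XPRT at varied concentrations was mixed with 32P-labelled alarmone in 20 mM HEPES pH 8, 100 mM NaCl, 10 mM MgCl2. The label was added at 1:50–1:100 of the first synthesis elution fraction. After 10 min at room temperature, aliquots were spotted on nitrocellulose, dried ≥20 min and phosphorimaged. Fraction bound was edge-corrected and fitted to Y = (Bmax × X^h)/(Kd^h + X^h).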

Test [3] has as its target XPRT (Bacillus subtilis, UniProt P42085). The experiment in a line: XPRT interaction with ppApp. Format: binding. The note with it: data not shown.
Test [4] addresses T1, B. subtilis XPRT. The experiment in a line: Size exclusion chromatography of XPRT with ppGpp in the mobile phase. The note with it: 35 μM ppGpp in the mobile phase, XPRT at 10 or 20 μM. An outline of the steps:
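Untagged (TEV-cleaved) XPRT at 10 or 20 μM was run on a Superose 12 column at 0.25 mL/min. The mobile phase was 20 mM HEPES pH 8, 300 mM NaCl, 10 mM MgCl2, with ppGpp at 35 μM final, after equilibration with ≥1 column volume. A280 traces were baseline-normalized. Predicted retention volumes (monomer 13.58, dimer 12.41) came from the 21038 Da molecular weight and a column standard curve.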

For test [5], the target named is T1, B. subtilis XPRT. As to the kind of experiment: biochemical.
Test [6] deals with (p)ppGpp^0 B. subtilis. The experiment in a line: GTP levels by thin layer chromatography of 32P-orthophosphate-labeled cells. In kind it is cell-based, Bacillus subtilis.
Test [7] relates to B. subtilis. The experiment in a line: B. subtilis viability assay. In kind it is cell-based, Bacillus subtilis. The note with it: (p)ppGpp^0 xpt mutant B. subtilis, 1 mM xanthine. In a few lines: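 Strains were taken from single colonies, resuspended in S7 plus VILMTH amino acids, and spread on Spizizen casamino-acid agar for about 16 h at 30 °C. Cells were collected, diluted to OD600 0.01 in S7+VILMTH and grown to OD600 ≈ 0.2. After a t=0 sample, cultures were split and given 1 mM xanthine or water. Sampling was at 30, 60 and 120 min. Ten-fold dilutions were plated on LB for CFU/mL, in triplicate.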

The structures appear in SMILES notation.

The Kd is the concentration at which binding is half-saturated. The low end stands for tighter binding, the high end for weaker binding. One may read the Ki as a measure of affinity in units of concentration, obtained from inhibition or displacement. Higher therefore signals weaker binding.

T1 sequence (P42085 whole entry): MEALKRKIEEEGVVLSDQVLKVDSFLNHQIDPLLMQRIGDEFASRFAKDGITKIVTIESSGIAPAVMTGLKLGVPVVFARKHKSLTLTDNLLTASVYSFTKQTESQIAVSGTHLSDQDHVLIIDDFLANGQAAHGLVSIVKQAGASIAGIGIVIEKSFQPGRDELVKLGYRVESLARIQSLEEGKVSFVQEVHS
Chain of XPRT (P42085 whole entry): as above

As for `Nc1nc2c(ncn2[C@@H]2O[C@H](COP(=O)(O)O)[C@@H](OP(=O)(O)OP(=O)(O)O)[C@H]2O)c(=O)[nH]1` [pGpp], the “napp (apparent Hill coefficient from inhibition curve)” value in test [1] is on record as 1.6 ± 0.1. In test [2], the Kd was 760 ± 40 nM and the “nH (Hill coefficient from binding curve)” value was found to be 2.3 ± 0.2.
`Nc1ncnc2c1ncn2[C@@H]1O[C@H](COP(=O)(O)OP(=O)(O)O)[C@@H](OP(=O)(O)OP(=O)(O)O)[C@H]1O` [ppApp]: the “interaction with XPRT” value in test [3] is on record as “does not interact”.
With `Nc1nc2c(ncn2[C@@H]2O[C@H](COP(=O)(O)OP(=O)(O)O)[C@@H](OP(=O)(O)OP(=O)(O)O)[C@H]2O)c(=O)[nH]1` [ppGpp], in test [1], the “napp (apparent Hill coefficient from inhibition curve)” value is reported as 1.7 ± 0.1. Moreover, the “effect on XPRT oligomeric state” value in test [4] is reported as “stabilized the dimeric XPRT population”. Further, in test [2], binding was characterised by a dissociation constant (Kd) of 950 ± 30 nM and the “nH (Hill coefficient from binding curve)” value turned out to be 2.1 ± 0.1.
With `Nc1nc2c(ncn2[C@@H]2O[C@H](COP(=O)(O)OP(=O)(O)OP(=O)(O)O)[C@@H](OP(=O)(O)OP(=O)(O)O)[C@H]2O)c(=O)[nH]1` [pppGpp], the “napp (apparent Hill coefficient from inhibition curve)” value in test [1] was 1.5 ± 0.1. In test [5], this compound yielded a Ki of 2500 nM. In test [2], binding was characterised by a dissociation constant (Kd) of 9600 ± 2200 nM and the “nH (Hill coefficient from binding curve)” value is given as 1.3 ± 0.2.
On to `O=c1[nH]c(=O)c2nc[nH]c2[nH]1` [xanthine], for which the “increase in (p)ppGpp^0 GTP levels” value in test [6] ((p)ppGpp^0 B. subtilis during growth with xanthine) is given as ~ 6 fold. Further, in test [6] ((p)ppGpp^0 vs wild type B. subtilis, 1 mM xanthine, 30 min), the GTP levels entry is “elevated relative to wild type”. Moreover, the “viability (colony forming units)” value in test [7] is “unaffected”.

These data come from paper PMC7323586 (Journal of molecular biology, 2020).
